Laboratory results as given in ChEMBL document CHEMBL1158629, “Synthesis, in vitro and in vivo evaluation of [11C]MMTP: a potential PET ligand for mGluR1 receptors” (Bioorg Med Chem Lett, 2010).

Legend:
Type in all cases: ADME, organism-based
[1] = Ratio of drug uptake in caudate to cerebellum of baboon brain at 5 +/- 0.5 mCi, iv after 35 mins; conditions: papio hamadryas, in vivo
Method in brief: (§1)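 Fasted baboons were immobilized with ketamine (10 mg/kg, i.m.) and maintained on 1.5~2.0 % isoflurane via endotracheal tube. Core temperature was held at 37°C on a heated water blanket during PET scanning.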

[2] = Ratio of drug uptake in hippocampus to cerebellum of baboon brain at 5 +/- 0.5 mCi, iv after 35 mins; conditions: papio hamadryas, in vivo; method in brief: as §1
[3] = Ratio of drug uptake in frontal cortex to cerebellum of baboon brain at 5 +/- 0.5 mCi, iv after 35 mins; conditions: papio hamadryas, in vivo; method in brief: as §1
[4] = Ratio of drug uptake in putamen to cerebellum of baboon brain at 5 +/- 0.5 mCi, iv after 35 mins; conditions: papio hamadryas, in vivo; method in brief: as §1
[5] = Ratio of drug uptake in amygdala to cerebellum of baboon brain at 5 +/- 0.5 mCi, iv after 35 mins; conditions: papio hamadryas, in vivo; method in brief: as §1
[6] = Ratio of drug uptake in caudate to cerebellum of baboon brain at 5 +/- 0.5 mCi, iv after 65 mins; conditions: papio hamadryas, in vivo, pooled result: one value given for 5 cell lines, strains, targets or settings; method in brief: as §1
[7] = Ratio of drug uptake in caudate to cerebellum of baboon brain at 5 +/- 0.5 mCi, iv after 85 mins; conditions: papio hamadryas, in vivo; method in brief: as §1
[8] = Ratio of drug uptake in hippocampus to cerebellum of baboon brain at 5 +/- 0.5 mCi, iv after 85 mins; conditions: papio hamadryas, in vivo; method in brief: as §1
[9] = Ratio of drug uptake in frontal cortex to cerebellum of baboon brain at 5 +/- 0.5 mCi, iv after 85 mins; conditions: papio hamadryas, in vivo; method in brief: as §1
[10] = Ratio of drug uptake in putamen to cerebellum of baboon brain at 5 +/- 0.5 mCi, iv after 85 mins; conditions: papio hamadryas, in vivo; method in brief: as §1
[11] = Ratio of drug uptake in amygdala to cerebellum of baboon brain at 5 +/- 0.5 mCi, iv after 85 mins; conditions: papio hamadryas, in vivo; method in brief: as §1
[12] = Metabolic stability in baboon brain assessed as compound remaining at 5 +/- 0.5 mCi, iv after 30 mins; conditions: papio hamadryas, in vivo, 0.5 h
[13] = Metabolic stability in baboon brain assessed as compound remaining at 5 +/- 0.5 mCi, iv after 90 mins; conditions: papio hamadryas, in vivo, 1.5 h

Q: For CN(C)c1ccnc2sc3c(=O)n(-c4ccc(O[11CH3])cc4)cnc3c12, which Ratio [1] is on record?
A: 2

Q: And the Ratio [2]?
A: 2

Q: What about the Ratio [3] of the same compound?
A: 2

Q: What about the Ratio [4] of the same compound?
A: 2

Q: What about the Ratio [5] of the same compound?
A: 2

Q: What about the Ratio [6] of the same compound?
A: 1.65

Q: And the Ratio [7]?
A: 1.6

Q: And the Ratio [8]?
A: 1.6

Q: What about the Ratio [9] of the same compound?
A: 1.6

Q: What about the Ratio [10] of the same compound?
A: 1.6

Q: What about the Ratio [11] of the same compound?
A: 1.6

Q: And the Stability [12]?
A: 45%

Q: What about the Stability [13] of the same compound?
A: 30%
